In ChEMBL document CHEMBL4602702, “Red-Emitting Dibenzodiazepinone Derivatives as Fluorescent Dualsteric Probes for the Muscarinic Acetylcholine M2 Receptor” (J Med Chem, 2020):
Activity calls are given as the source filed them. The calls are words filed in the database; no cut-off is given here.

What was measured:
[1] = biological target: T1, Muscarinic acetylcholine receptor M1 (Homo sapiens, UniProt P11229); experiment: Displacement of [3H]-NMS from human muscarinic M1 receptor stably expressed in CHO-K9 cells by radioligand competitive binding assay; format: cell-based
T1 sequence (P11229 whole entry): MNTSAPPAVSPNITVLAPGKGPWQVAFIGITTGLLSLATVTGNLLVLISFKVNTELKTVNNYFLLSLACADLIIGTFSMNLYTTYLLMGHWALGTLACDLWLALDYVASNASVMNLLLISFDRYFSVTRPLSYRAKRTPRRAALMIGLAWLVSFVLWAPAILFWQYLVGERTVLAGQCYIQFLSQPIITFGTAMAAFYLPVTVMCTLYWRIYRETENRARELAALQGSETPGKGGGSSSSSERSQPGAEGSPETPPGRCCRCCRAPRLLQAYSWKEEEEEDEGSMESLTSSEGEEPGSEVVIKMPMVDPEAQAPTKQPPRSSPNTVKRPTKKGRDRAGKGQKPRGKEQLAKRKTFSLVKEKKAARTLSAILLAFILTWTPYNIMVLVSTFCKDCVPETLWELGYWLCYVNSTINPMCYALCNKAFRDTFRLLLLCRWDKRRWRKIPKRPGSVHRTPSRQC
Procedure, shortened: (§1)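 Equilibrium competition binding at live CHO-hMxR cells with [3H]NMS at M1 0.2, M2 0.2, M3 0.2, M4 0.1, M5 0.3 nM. […] Four-parameter logistic fit converted to pKi; at least three experiments in triplicate (some two).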

[2] = biological target: T2, Muscarinic acetylcholine receptor M2 (Homo sapiens, UniProt P08172); experiment: Displacement of [3H]-NMS from human muscarinic M2 receptor stably expressed in CHO-K9 cells by radioligand competitive binding assay; format: cell-based; procedure, shortened: as §1
T2 sequence (P08172 whole entry): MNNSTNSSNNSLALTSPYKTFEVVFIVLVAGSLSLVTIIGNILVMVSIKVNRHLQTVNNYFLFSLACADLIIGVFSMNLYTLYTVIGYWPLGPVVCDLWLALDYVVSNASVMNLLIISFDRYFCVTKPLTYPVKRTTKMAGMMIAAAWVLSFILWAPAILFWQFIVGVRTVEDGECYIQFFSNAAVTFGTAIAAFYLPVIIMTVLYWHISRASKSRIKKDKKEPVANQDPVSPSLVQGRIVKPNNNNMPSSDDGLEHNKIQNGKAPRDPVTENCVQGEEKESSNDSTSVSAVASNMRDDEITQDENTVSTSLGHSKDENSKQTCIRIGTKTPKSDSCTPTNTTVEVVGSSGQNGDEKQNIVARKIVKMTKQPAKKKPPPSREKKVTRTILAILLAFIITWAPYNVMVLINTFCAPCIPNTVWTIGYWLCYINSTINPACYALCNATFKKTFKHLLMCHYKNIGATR

[3] = biological target: T3, Muscarinic acetylcholine receptor M4 (Homo sapiens, UniProt P08173); experiment: Displacement of [3H]-NMS from human muscarinic M4 receptor stably expressed in CHO-K9 cells by radioligand competitive binding assay; format: cell-based; procedure, shortened: as §1
T3 sequence (P08173 whole entry): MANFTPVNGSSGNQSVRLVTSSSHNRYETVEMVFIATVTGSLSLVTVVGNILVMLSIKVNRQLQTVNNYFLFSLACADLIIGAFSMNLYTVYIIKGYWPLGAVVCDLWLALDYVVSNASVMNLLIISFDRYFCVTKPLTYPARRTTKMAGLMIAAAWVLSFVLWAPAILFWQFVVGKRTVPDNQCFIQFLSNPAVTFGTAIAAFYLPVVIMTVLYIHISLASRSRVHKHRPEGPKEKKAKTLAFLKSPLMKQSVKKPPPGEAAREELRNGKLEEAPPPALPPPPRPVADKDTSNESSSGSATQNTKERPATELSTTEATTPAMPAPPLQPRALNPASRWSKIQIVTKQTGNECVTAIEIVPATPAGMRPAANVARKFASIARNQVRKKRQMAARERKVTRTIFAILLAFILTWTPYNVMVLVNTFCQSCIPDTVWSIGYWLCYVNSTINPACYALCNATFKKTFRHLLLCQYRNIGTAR

[4] = biological target: Muscarinic acetylcholine receptor M3 (Homo sapiens, UniProt P20309); experiment: Displacement of [3H]-NMS from human muscarinic M3 receptor stably expressed in CHO-K9 cells by radioligand competitive binding assay; format: cell-based; procedure, shortened: as §1
Muscarinic acetylcholine receptor M3, sequence (P20309 whole entry): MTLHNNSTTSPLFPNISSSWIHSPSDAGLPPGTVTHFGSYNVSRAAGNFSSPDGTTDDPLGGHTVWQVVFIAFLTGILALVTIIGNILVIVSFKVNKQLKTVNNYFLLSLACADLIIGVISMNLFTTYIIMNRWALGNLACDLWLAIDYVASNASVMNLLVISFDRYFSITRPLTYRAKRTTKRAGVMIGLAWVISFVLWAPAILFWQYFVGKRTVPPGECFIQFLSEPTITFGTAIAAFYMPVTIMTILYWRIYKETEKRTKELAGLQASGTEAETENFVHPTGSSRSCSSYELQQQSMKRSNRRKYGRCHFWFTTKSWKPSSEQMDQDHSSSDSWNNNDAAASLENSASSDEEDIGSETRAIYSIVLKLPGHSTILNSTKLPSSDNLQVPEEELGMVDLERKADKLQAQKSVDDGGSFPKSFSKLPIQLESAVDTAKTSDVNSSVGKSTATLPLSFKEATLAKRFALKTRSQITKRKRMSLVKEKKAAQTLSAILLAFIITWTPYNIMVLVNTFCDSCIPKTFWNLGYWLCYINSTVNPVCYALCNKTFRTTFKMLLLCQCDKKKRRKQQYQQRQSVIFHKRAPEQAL

[5] = biological target: T4, Muscarinic acetylcholine receptor M5 (Homo sapiens, UniProt P08912); experiment: Displacement of [3H]-NMS from human muscarinic M5 receptor stably expressed in CHO-K9 cells by radioligand competitive binding assay; format: cell-based; procedure, shortened: as §1
T4 sequence (P08912 whole entry): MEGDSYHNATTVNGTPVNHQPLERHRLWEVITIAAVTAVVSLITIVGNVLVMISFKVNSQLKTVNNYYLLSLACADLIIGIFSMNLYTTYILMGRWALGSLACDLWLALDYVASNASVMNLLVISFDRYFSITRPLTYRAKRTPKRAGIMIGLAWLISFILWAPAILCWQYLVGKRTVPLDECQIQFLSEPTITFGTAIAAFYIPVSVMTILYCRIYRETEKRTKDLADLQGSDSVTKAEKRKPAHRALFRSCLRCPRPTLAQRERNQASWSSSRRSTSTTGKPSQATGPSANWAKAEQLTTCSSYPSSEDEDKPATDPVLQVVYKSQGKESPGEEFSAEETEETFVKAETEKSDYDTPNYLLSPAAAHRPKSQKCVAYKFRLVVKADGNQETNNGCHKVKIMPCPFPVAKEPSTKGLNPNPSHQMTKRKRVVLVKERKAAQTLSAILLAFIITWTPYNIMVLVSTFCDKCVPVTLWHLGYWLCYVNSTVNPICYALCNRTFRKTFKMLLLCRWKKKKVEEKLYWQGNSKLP

[6] = biological target: T2, Muscarinic acetylcholine receptor M2; experiment: (§2) Antagonist activity at human muscarinic M2 receptor expressed in HEK293 cells co-expressing HA-Galphaq/i5 assessed as inhibition of carbachol-induced IP1 accumulation at 37 degree C pre-incubated for 30 mins followed by carbachol addition and measured after 60 mins by HTRF assay; format: functional, cell-based
[7] = biological target: T2, Muscarinic acetylcholine receptor M2; experiment: Binding affinity to human muscarinic M2 receptor expressed in […] cells incubated in dark at 22 degree C for 2 hrs by FACSCalibur flow cytometric saturation binding study; format: cell-based
[8] = biological target: T5, Muscarinic acetylcholine receptor M2 (Homo sapiens) (UniProt P08172); experiment: Agonist activity at human muscarinic M2 receptor expressed in HEK293 cells co-expressing HA-Galphaq/i5 assessed as induction of Galphaq/i5-mediated IP1 accumulation by HTRF assay; format: functional, cell-based
T5 sequence (whole entry): T2 sequence (P08172 whole entry)
Procedure, shortened: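 HEK-293 cells transiently co-transfected with hM2R and hybrid Gαqi5-HA, run in agonist mode at 37 °C; IP1 accumulation measured. Carbachol control from 14 independent experiments in duplicate; test ligands from three or four independent experiments in duplicate.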

[9] = biological target: T3, Muscarinic acetylcholine receptor M4; experiment: as §2, with “M4” for “M2”, “22” for “37”, “180” for “30”, “further incubated at 37 degree C for 90” for “measured after 60”; format: functional, cell-based
[10] = biological target: T5, Muscarinic acetylcholine receptor M2 (Homo sapiens); experiment: Binding affinity to human muscarinic M2 receptor expressed in […] cells assessed as unspecific binding at Kd incubated in dark at 22 degree C for 2 hrs in presence of atropine by FACSCalibur flow cytometric saturation binding study relative to control; format: cell-based
[11] = biological target: T2, Muscarinic acetylcholine receptor M2; experiment: as §2, with “22” for “37”, “180” for “30”, “further incubated at 37 degree C for 90” for “measured after 60”; format: functional, cell-based
Procedure, shortened: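 HEK-hM2-Gαqi5-HA cells (transient transfection) preincubated with antagonist at 22 °C for 180 min, then carbachol 0.3 μM (≈EC80) added and incubation continued at 37 °C for 90 min. Readout is inhibition of IP1 accumulation as pIC50, mean ± SEM of n independent experiments, each in duplicate.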

[12] = biological target: T2, Muscarinic acetylcholine receptor M2; experiment: Binding affinity to human muscarinic M2 receptor expressed in CHO-K9 cells incubated in dark measured after 60 mins by Hoechst H33342 dye based confocal plate reader assay; format: cell-based
Procedure, shortened: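 Live CHO-hMxR cells (M1 or M2) incubated with fluorescent ligand at 22 °C in the dark for 1 h, washed, then imaged at once by high-content confocal plate reader.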

[13] = biological target: T2, Muscarinic acetylcholine receptor M2; experiment: Displacement of 4-(2-((1E,3E)-5-((E)-1-(6-((3,5-Bis((2-(3-(1-(4-(1-(2-oxo-2-(11-oxo-10,11-dihydro-5H-dibenzo[b,e][1,4]diazepin-5-yl)ethyl)piperidin-4-yl)butyl)-1H-imidazol-4-yl)propanamido)ethyl)carbamoyl)benzyl)amino)-6-oxohexyl)-3,3-dimethyl-5-sulfoindolin-2-ylidene)penta-1,3-dien-1-yl)-3,3-dimethyl-3H-indol-1-ium-1-yl)butane-1-sulfonate Tris(hydrotrifluoroacetate) fluorescent tracer from human muscarinic M2 receptor expressed in […] cells measured after 60 mins by Hoechst H33342 dye based confocal plate reader assay; format: cell-based
[14] = biological target: T2, Muscarinic acetylcholine receptor M2; experiment: Displacement of 4-(2-((1E,3E)-5-((E)-3,3-Dimethyl-1-(6-oxo-6-((2-(3-(1-(4-(1-(2-oxo-2-(11-oxo-10,11-dihydro-5H-dibenzo[b,e][1,4]diazepin-5-yl)ethyl)piperidin-4-yl)butyl)-1H-imidazol-4-yl)propanamido)ethyl)-amino)hexyl)-5-sulfoindolin-2-ylidene)penta-1,3-dien-1-yl)-3,3-dimethyl-3H-indol-1-ium-1-yl)butane-1-sulfonateHydrotrifluoroacetate fluorescent tracer from human muscarinic M2 receptor expressed in […] cells measured after 60 mins by Hoechst H33342 dye based confocal plate reader assay; format: cell-based
[15] = Chemical stability of compound in PBS buffer assessed as retention time at pH 7.4 and 22 degree C measured up to 48 hrs by RP-HPLC analysis; format: physicochemical; conditions: pH 7.4, 48 h
Procedure, shortened: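 Fluorescent ligand stability checked in PBS pH 7.4 over 48 h by RP-HPLC on a C18 column with an aqueous TFA/acetonitrile gradient, oven at 25 °C, detection at 220 nm.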

SMILES	Ki [1] [nM]	Ki [2] [nM]	Ki [3] [nM]	Ki [4] [nM]	Ki [5] [nM]	other results
NCCCCC1CCN(CC(=O)N2c3ccccc3NC(=O)c3ccccc32)CC1		10.7				
C[N+]1=C(/C=C/C=C/C=C2/N(CCCCCC(=O)NCCCCC3CCN(CC(=O)N4c5ccccc5NC(=O)c5ccccc54)CC3)c3ccccc3C2(C)C)C(C)(C)c2ccccc21	120	53.7	67.6	631	288	
CC1(C)C(/C=C/C=C/C=C2/N(CCCCCC(=O)NCCCCC3CCN(CC(=O)N4c5ccccc5NC(=O)c5ccccc54)CC3)c3ccccc3C2(C)C)=[N+](CCCCS(=O)(=O)[O-])c2ccccc21	347	141	200	871	871	
NCCNC(=O)CCc1cn(CCCCC2CCN(CC(=O)N3c4ccccc4NC(=O)c4ccccc43)CC2)cn1		0.589				
CCC(=O)NCc1cc(C(=O)NCCNC(=O)CCc2cn(CCCCC3CCN(CC(=O)N4c5ccccc5NC(=O)c5ccccc54)CC3)cn2)cc(C(=O)NCCNC(=O)CCc2cn(CCCCC3CCN(CC(=O)N4c5ccccc5NC(=O)c5ccccc54)CC3)cn2)c1						Ki [13]: 0.525 nM; Ki [14]: 0.355 nM
Cc1cc(/C=C/C=C/c2ccc(N(C)C)cc2)cc(C)[n+]1CCCCC1CCN(CC(=O)N2c3ccccc3NC(=O)c3ccccc32)CC1	30.9	17	16.2	85.1	200	
Cc1cc(/C=C/C=C/c2ccc(N(C)C)cc2)cc(C)[n+]1CCN1CCN(CCCCC2CCN(CC(=O)N3c4ccccc4NC(=O)c4ccccc43)CC2)CC1	13.8	3.02	9.55	148	389	
NCCN1CCN(CCCCC2CCN(CC(=O)N3c4ccccc4NC(=O)c4ccccc43)CC2)CC1	5.89	0.182	0.447	145	234	

Continued, in another order:

Ki [1] [nM]	Ki [2] [nM]	Ki [3] [nM]	Ki [4] [nM]	Ki [5] [nM]	SMILES	other results
15.1	4.47	18.6	85.1	69.2	C[N+]1=C(/C=C/C=C/C=C2/N(CCCCCC(=O)NCCN3CCN(CCCCC4CCN(CC(=O)N5c6ccccc6NC(=O)c6ccccc65)CC4)CC3)c3ccccc3C2(C)C)C(C)(C)c2ccccc21	
	0.269				NCc1cc(C(=O)NCCNC(=O)CCc2cn(CCCCC3CCN(CC(=O)N4c5ccccc5NC(=O)c5ccccc54)CC3)cn2)cc(C(=O)NCCNC(=O)CCc2cn(CCCCC3CCN(CC(=O)N4c5ccccc5NC(=O)c5ccccc54)CC3)cn2)c1	
10	1.35	3.98	67.6	141	CC1(C)C(/C=C/C=C/C=C2/N(CCCCCC(=O)NCCN3CCN(CCCCC4CCN(CC(=O)N5c6ccccc6NC(=O)c6ccccc65)CC4)CC3)c3ccccc3C2(C)C)=[N+](CCCCS(=O)(=O)[O-])c2ccccc21	IC50 [6]: 49 nM; Kd ([7]; read-out: Kd): 2 nM; Kd ([7]; read-out: pKd (converted)): 2.57 nM; Activity [8]: inactive; IC50 [9]: 91.2 nM; Activity [10]: 10%; IC50 [11]: 60.3 nM; Kd ([12]; read-out: Kd): 10.8 nM; Kd ([12]; read-out: pKd (converted)): 8.71 nM
	0.933				CC1(C)C(/C=C/C=C/C=C2/N(CCCCCC(=O)NCCNC(=O)CCc3cn(CCCCC4CCN(CC(=O)N5c6ccccc6NC(=O)c6ccccc65)CC4)cn3)c3ccccc3C2(C)C)=[N+](CCCCS(=O)(=O)[O-])c2ccccc21	
	1.41				CC1(C)C(/C=C/C=C/C=C2/N(CCCCCC(=O)NCc3cc(C(=O)NCCNC(=O)CCc4cn(CCCCC5CCN(CC(=O)N6c7ccccc7NC(=O)c7ccccc76)CC5)cn4)cc(C(=O)NCCNC(=O)CCc4cn(CCCCC5CCN(CC(=O)N6c7ccccc7NC(=O)c7ccccc76)CC5)cn4)c3)c3ccccc3C2(C)C)=[N+](CCCCS(=O)(=O)[O-])c2ccccc21	
2.29	0.257	2.57	21.9	30.9	CC1(C)C(/C=C/C=C/C=C2/N(CCCCCC(=O)NCc3cc(C(=O)NCCN4CCC(N5CCC(n6c(=O)[nH]c7ccccc76)CC5)CC4)cc(C(=O)NCCN4CCN(CCCCC5CCN(CC(=O)N6c7ccccc7NC(=O)c7ccccc76)CC5)CC4)c3)c3ccc(S(=O)(=O)[O-])cc3C2(C)C)=[N+](CCCCS(=O)(=O)O)c2ccccc21.O=C(O)C(F)(F)F.O=C(O)C(F)(F)F.O=C(O)C(F)(F)F.O=C(O)C(F)(F)F	Retention_time [15]: 18 min; Kd ([7]; read-out: Kd): 0.65 nM; Activity [10]: 10%
